Screening results from PubChem BioAssay.
Hits are enriched below; roughly 4.9% of the tested compounds scored in any of these assays.
HSF1 inh: HSF1 inhibition. NIH3T3-HGL HSE-luciferase, MG132-induced, luminescence 8 h; stronger effect = lower value. 300,000 compounds, 0.77% hits. activity change, negative = inhibition, % at 7.5 µM (by protocol);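 active = more than half of replicate wells show activity change below -50%, luminescence cut by over half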;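 also: luciferase reports HSF-1 transcriptional activity via heat shock element; 0% = median of DMSO wells and -100% = zero luminescence signal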
Lipid droplet: hepatic lipid droplet formation modulation; AID 1656; inhibition, % at 6.5 µM; AML12 mouse hepatocytes, oleate lipid droplets, BODIPY imaging; 240,000 compounds, 0.4% hits;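 active = lipid droplet intensity inhibited by at least 50%, with more than 500 cells counted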
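Test system: AML12 hepatocytes (mouse); reagent: oleate loading, 100 µM; dosing: one dose, 6.5 µM compound; incubation: overnight exposure; signal: fluorescence imaging, 20x objective, two fields per well; read-out basis: % inhibition of corrected integrated BODIPY droplet signal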
CHT PAM: human CHT allosteric activation; Q9GZV3; CHT-expressing cells, membrane potential dye, choline EC20; stronger effect = higher value; LV-AA mutant CHT in HEK293 cells; B-score at 10 µM; 310,000 compounds, 0.49% hits;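 active = initial fluorescence not abnormally high and integrated response B-score, plate-corrected, over 3 SD above library mean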
PHOSPHO1 inh: PHOSPHO1 (human) inhibition. 290,000 compounds, 1.1% hits. inhibition, % at 13.3 µM. AID 1565. Q8TCT1. recombinant PHOSPHO1, absorbance phosphatase assay; in the data active = inhibition above about 60%
Target sequence (Q8TCT1 whole entry, looked up): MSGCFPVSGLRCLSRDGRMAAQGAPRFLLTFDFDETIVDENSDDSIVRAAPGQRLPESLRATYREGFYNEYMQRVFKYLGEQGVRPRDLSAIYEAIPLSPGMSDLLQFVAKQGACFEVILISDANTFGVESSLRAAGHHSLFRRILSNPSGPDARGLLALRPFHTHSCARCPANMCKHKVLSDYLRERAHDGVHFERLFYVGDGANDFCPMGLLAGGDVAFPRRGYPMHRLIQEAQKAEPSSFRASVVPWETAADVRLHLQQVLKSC
CHT block: inhibits the human high affinity choline transporter. Q9GZV3. CHT-expressing cells, membrane potential dye, choline response; stronger effect = lower value. B-score at 10 µM. 310,000 compounds, 0.86% hits;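 active = B-score over 3 SD under the library average, and starting fluorescence ratio not unusually high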;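 also: choline stimulus applied at its EC90 after an EC20 pre-addition; B-score computed on integrated fluorescence ratio after choline addition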
HSF-1 act: increases HSF-1 driven luciferase reporter signal | NIH3T3-HGL HSF-1 luciferase reporter, MG132, 8 h; 100% = twice DMSO control signal | activation, % at 9 µM | 300,000 compounds, 1.7% hits | AID 504408;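 active = mean replicate activation of at least 50% with a set share of replicates each reaching 50%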;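 also: 0% = median of the neutral control wells and 100% = twice that signal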
Numbers without * were called inactive; i = inactive; . = no result given.

SMILES | HSF1 inh | Lipid droplet | CHT PAM | PHOSPHO1 inh | CHT block | HSF-1 act
CCn1nc(C)c(/C=N/NC(=O)c2c[nH]c3ccccc23)c1C | -70* | 20 | i | 9 | i | -76
Cc1nc(/C(N)=N/OC(=O)c2ccccc2Cl)c(C(F)(F)F)o1 | 11 | -4 | i | 33 | i | 38
Nc1nc(CSc2nc3ccccc3s2)nc(Nc2ccccc2)n1 | 31 | -1 | i | -31 | i | 58*
Cc1ccc(C)c(Cn2nnc3c(=O)[nH]c(C4CCCN(C(=O)c5cccs5)C4)nc32)c1 (stereo not given) | 10 | -12 | i | -26 | i | 18
O=C(O)CCc1nc(-c2cccs2)no1 | 1 | . | i | 14 | i | -1
CN1N=C2c3ccccc3CCC2C1c1ccc(C(F)(F)F)cc1 (stereo not given) | -58* | 0 | i | -20 | i | -60
CC(C)Cc1ccc(C#N)c(SCC(N)=O)n1 | -59* | . | i | 1 | i | -69
CCOC(=O)c1sc(NC(=O)c2ccccc2)cc1C | 25 | -2 | i | -6 | i | 55*
CC(C)CCC(O)(c1ccccc1)C(CN1CCOCC1)c1ccccc1 (stereo not given) | 10 | -21 | i | 9 | i | 15
N#CC(C#N)=C1NC2(CCCCC2)Cc2ccccc21 | 1 | -2 | i | -29 | i | 2
CC(=O)Nc1cccc(-c2cn3ccc(C)cc3n2)c1 | 19 | -13 | i | 2 | i | 47
O=C(COc1ccc(Br)cc1)Nc1ccc(-c2nnc(-c3ccco3)o2)cc1 | 28 | -2 | i | 0 | i | 51*
CS(=O)(=O)c1ccc(Cl)c(NC(=O)COC(=O)CCCN2C(=O)c3cccc4cccc(c34)C2=O)c1 | -3 | . | i | . | i | 14
Cc1ccc(S(=O)(=O)/N=C(/NNC(=O)c2cccc(Cl)c2)c2ccccc2)cc1 | 16 | -11 | i | 16 | i | 43
CCOC(=O)c1ccc(N2CCN(c3ccccc3F)CC2)c(NC(=O)Nc2cccc(OC)c2)c1 | -2 | 57* | i | -12 | i | 5
CC(C)CCNC(=O)C(c1ccc(O)cc1)N(C(=O)C1COc2ccccc2O1)c1cccc(O)c1 (stereo not given) | 4 | -23 | i | 64* | i | 42
Cn1c(=O)c2c(nc(N3CCCCCC3)n2CCSc2nc3ccccc3o2)n(C)c1=O | -8 | . | i | -1 | i | -13
O=C(CN(C(=O)c1csnn1)c1ccc(F)c(Cl)c1)NC1CCCCC1 | 0 | -18 | i | 46 | i | -8
Cc1cccc(C(C#N)c2ccc(Cl)nn2)c1 (stereo not given) | 25 | . | i | 4 | i | 74*
CCCCn1c(N)c(N(CC(C)C)C(=O)COC(=O)C2(c3ccccc3)CC2)c(=O)[nH]c1=O | -2 | . | i | . | i | -12
COc1ccc(C(=O)NC(=S)N(C)Cc2ccccc2)cc1Br | 21 | 6 | i | 28 | i | 54*
COc1ccc(CCNC(=O)c2nonc2N)cc1 | 41 | -2 | i | -17 | i | 61*
CCOCCCNCc1ccc(OCC(=O)N2CCOCC2)c(OC)c1 | -12 | 17 | i | 60* | i | 3
CCCC(=O)NC(Nc1c(C)n(C)n(-c2ccccc2)c1=O)C(Cl)(Cl)Cl (stereo not given) | -5 | -3 | i | 15 | i | 5
COc1cccc(CC(=O)Nc2ccccc2N2CCCC2)c1 | -1 | -14 | i | 18 | i | -6
CCC1(C)Cc2c(sc3c2c2ncnn2c2nnc(SCC(=O)NCc4ccco4)n32)CO1 (stereo not given) | -2 | . | i | 65* | i | -4
Cc1ccc(NC2OC(C(O)CO)C(O)C2O)cc1[N+](=O)[O-] (stereo not given) | -2 | . | i | 36 | i | -2
Cc1cc(C(=O)CSc2nnc(-c3ccc(F)cc3)o2)c(C)n1CC1CCCO1 (stereo not given) | -4 | . | i | 100* | i | -10
Cc1ccc(-n2ncc3c2CC(C)(C)CC3NC(=O)CCc2ccncc2)cc1 (stereo not given) | 5 | 1 | i | 46 | i | 5
Cc1ccc(Nc2nnc(SCC(=O)Nc3ccc(S(=O)(=O)N4CCOCC4)cc3)s2)cc1 | 15 | -1 | i | 29 | i | 72*
